What is called IC50 is the concentration needed to halve the response being measured. As usually defined, the ED50 is the dose at which the effect has come halfway, by size or by number of responders. Low readings indicate an effect at a small dose, high ones a need for a large dose.

The structures appear in SMILES notation.

Data on 23 compounds can be found in ChEMBL document CHEMBL1128513, “(Aryloxy)methylsilane derivatives as new cholesterol biosynthesis inhibitors: synthesis and hypocholesterolemic activity of a new class of squalene epoxidase inhibitors” (J Med Chem, 1995).

The nature of experiment [1]: In vitro ability to inhibit cholesterol biosynthesis in HepG2 cells in culture from [14C]acetate. Format: functional, cell-based.
Experiment [2] in a line: In vivo ability to inhibit cholesterol biosynthesis from [14C]acetate after a single oral administration in female rats. The experiment is classed as functional. The conditions noted are these: Rattus norvegicus. The gist of the method:
(§1)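 Female SD rats (60–80 g) kept 11 days on a reversed light cycle with free access to food and water. Single oral dose at 9:00 a.m., suspended in water with 2% DMSO and 5% Tween 80 (1 mL/100 g). [14C]acetate given i.p. at 80 μCi/kg 1 h later. Liver taken after a further 1 h, saponified, and [14C]cholesterol analysed by TLC against controls. Mean ED50 from at least two experiments.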

Experiment [3] in a line: In vitro ability to inhibit cholesterol biosynthesis in HepG2 cells in culture from [14C]mevalonate. Format: functional, cell-based. Summed up: (§2)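 Hep-G2 cells grown in DMEM with 10% fetal calf serum to subconfluence, then 48 h in DMEM plus 2% Ultroser G. Pretreated 1 h with compound or vehicle (DMSO 0.1%), then [14C]mevalonate (1 μCi/mL) for 4 h. Cells lysed in KOH and saponified in ethanolic KOH at 75 °C for 1 h. Nonsaponifiable lipids separated by TLC. IC50 derived from % [14C]cholesterol versus control cells.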

Experiment [4] deals with HepG2. Description: In vitro ability to inhibit cholesterol biosynthesis in HepG2 cells in culture from [14C]acetate. The experiment is classed as functional, cell-based. The conditions noted are these: Homo sapiens.
The test system of another experiment is Rattus norvegicus. Description: In vivo ability to inhibit cholesterol biosynthesis from [14C]acetate after a single oral administration in female rats. Format: functional. Summed up: as §1
Experiment [5] concerns HepG2. Description: In vitro ability to inhibit cholesterol biosynthesis in HepG2 cells in culture from [14C]mevalonate. Format: functional, cell-based. The conditions noted are these: Homo sapiens. Summed up:
as §2

In the case of `CCN(C/C=C/C#CC(C)(C)C)Cc1cccc(OC[Si](C)(C)c2ccccc2C#N)c1`, the IC50 in experiment [1] and in experiment [3] was 80 nM each time. In experiment [2], this compound displayed an ED50 of 7 mg/kg.
On to `CCN(CC#CC#CC(C)(C)OC)Cc1cccc(OC[Si](C)(C)c2ccccc2C)c1`, for which the figures for the IC50 (with HepG2 [4]; in experiment [3]) were 120 nM and 290 nM, respectively. In experiment [2], this compound showed an ED50 of 1.8 mg/kg.
As to `C=Cc1ccc([Si](C)(C)COc2cccc(CN(CC)C/C=C/C#CC(C)(C)C)c2)cc1`, the ED50 in experiment [2] was over 40 mg/kg. Further, the IC50 in experiment [3] is 1320 nM.
As for `CCN(C/C=C/C#CC(C)(C)C)Cc1cccc(OC[Si](C)(C)c2cccc(C)c2)c1`, the IC50 in experiment [3] was over 10000 nM.
Same read-out and setting: the figure for `CCN(C/C=C/C#CC(C)(C)C)Cc1cccc(OC[Si](C)(C)c2ccc(S)cc2)c1` is 10000 nM.
In experiment [2], `CCN(C/C=C/C#CC(C)(C)C)Cc1cccc(OC[Si](C)(C)Cc2ccccc2)c1` had an ED50 of over 40 mg/kg. The IC50 in experiment [3] is over 10000 nM.
As to `CCN(C/C=C/C#CC(C)(C)C)Cc1cccc(OC[Si](C)(C)c2ccccc2C)c1`, the IC50 turned out to be 150 nM with HepG2 [4] and 120 nM in experiment [3]. The ED50 in experiment [2] stood at 3.8 mg/kg.
In experiment [3], `CCN(C/C=C/C#CC(C)(C)C)Cc1cccc(OC[Si](C)(C)c2ccc(C(N)=O)cc2)c1` gave a 50% inhibitory concentration (IC50) of 1000 nM.
As for `CCN(C/C=C/C#CC(C)(C)C)Cc1cccc(OC[Si](C)(C)c2ccc(SC)cc2)c1`, the IC50 in experiment [3] was over 10000 nM.
The same measure, in the same setting: the figure for `CCN(C/C=C/C#CC(C)(C)C)Cc1cccc(OC[Si](C)(C)CCc2ccccc2)c1` is over 10000 nM; for `CCN(C/C=C/C#CC(C)(C)C)Cc1cccc(OC[Si](C)(C)c2ccc(C)cc2)c1` it is 5000 nM.
Same read-out and setting: the figure for `CCN(C/C=C/C#CC(C)(C)C)Cc1cccc(OC[Si](C)(C)c2ccc(OC)cc2)c1` is over 10000 nM.
`CCN(C/C=C/C#CC(C)(C)C)Cc1cccc(OC[Si](C)(C)c2ccccc2OC)c1` returned an ED50 in experiment [2] of over 40 mg/kg. Further, half-maximal inhibition in experiment [3] (IC50) required 5000 nM.
Take `CCN(C/C=C/C#CC(C)(C)C)Cc1cccc(OC[Si](C)(C)c2ccc(C#N)cc2)c1`: the IC50 in the experiment with HepG2 [4] stood at 70 nM; in experiment [3], 60 nM. Also, the ED50 in experiment [2] was over 40 mg/kg.
Turning to `CCN(C/C=C/C#CC(C)(C)C)Cc1cccc(OCc2cc(-c3ccsc3)cs2)c1`, the ED50 in the experiment on Rattus norvegicus is 2.5 mg/kg. In the experiment with HepG2 [5], the IC50 is 20 nM.
In experiment [2], `CCN(C/C=C/C#CC(C)(C)C)Cc1cccc(OC[Si](C)(C)c2ccc(Cl)cc2)c1` displayed an ED50 of over 40 mg/kg. The IC50 in experiment [3] was over 10000 nM.
Taken in the same sequence, the figures for `CCN(CC#CC#CC(C)(C)C)Cc1cccc(OC[Si](C)(C)c2ccccc2C)c1` were 5 mg/kg and 780 nM.
Take `CCN(C/C=C/C#CC(C)(C)C)Cc1cccc(OC[Si](C)(C)c2ccc(C=O)cc2)c1`: the IC50 in experiment [1] amounted to 150 nM; in experiment [3] it was 140 nM. This compound also gave an ED50 in experiment [2] of 20 mg/kg.
In experiment [2], `CCN(C/C=C/C#CC(C)(C)C)Cc1cccc(OC[Si](C)(C)c2ccc(F)cc2)c1` displayed an ED50 of over 40 mg/kg. The compound also gave an IC50 in experiment [3] of 5000 nM.
As to `CCN(C/C=C/C#CC(C)(C)C)Cc1cccc(OC[Si](C)(C)c2ccccc2C(F)(F)F)c1`, in experiment [2], the ED50 was found to be 20 mg/kg. Also, the IC50 in experiment [3] worked out at 1480 nM.
Consider `CCN(C/C=C/C#CC(C)(C)C)Cc1cccc(OC[Si](C)(C)c2ccc(Br)cc2)c1`, for which the ED50 in experiment [2] was over 40 mg/kg. In experiment [3], this compound had an IC50 of over 10000 nM.
On to `CCN(C/C=C/C#CC(C)(C)C)Cc1cccc(OC[Si](C)(C)c2ccccc2)c1`, for which the IC50 in experiment [1] was found to be 800 nM; in experiment [3], 500 nM. In experiment [2], the 50% effect level (ED50) was put at a dose of 20 mg/kg.
`CC[C@H](C)C(=O)O[C@H]1C[C@H](O)C=C2C=C[C@H](C)[C@H](CC[C@@H](O)C[C@@H](O)CC(=O)O)[C@H]21` [PRAVASTATIN]: the ED50 in the experiment on Rattus norvegicus was determined as 0.9 mg/kg. Further, the IC50 in the experiment with HepG2 [5] was […]; in experiment [1] it was 430 nM.
